Rows were chosen to be rich in hits. Some 4.6% of all compounds tested hit in one or more screens of this group.
OX1R antag-1 – antagonists of human orexin 1 receptor; O43613; CHO/OX1R cells, Fluo-8 calcium fluorescence, orexin A; inhibition, % at 5 µM; 330,000 compounds, 0.43% hits; AID 434989;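 active = inhibition above its plate's threshold, mean inhibition of all tested compounds on the plate plus 3 SD, cut at about 37% in these data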;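 also: 0% = orexin A challenge wells and 100% = SB-334867-A antagonist wells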
CHO parental Ca – counter-screen for OX1R antagonists: effect in parental CHO cells. 330,000 compounds, 0.63% hits. AID 463079. parental CHO-K1, ATP-induced calcium, Fluo-8 fluorescence. inhibition, % at 5.6 µM;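 active = inhibition above that plate's mean sample inhibition plus 3 SD, cut at about 26% in these data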;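 also: 0% = ATP-challenged DMSO wells and 100% = DMSO wells without ATP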
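Assay system: parental CHO cells; Read-out basis: percent inhibition of ATP-evoked calcium rise, normalized to controls; Benchmarks: ATP and no-ATP DMSO wells; Compound dosing: single nominal dose of 5.6 µM per compound; Signal: Fluo-8 calcium dye fluorescence; Also added: ATP as calcium-mobilizing challenge; Repeats: singlicate.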
GPR7 antagonist – human neuropeptides B/W receptor 1 antagonism | P48145 | 290,000 compounds, 1.1% hits | inhibition, % at 4.4 µM | GPR7-expressing cells, fluorescence antagonist assay; in the data active = inhibition above about 16%, passing the limit was not always enough;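 also: cells stimulated with the agonist NPW; 0% = agonist with vehicle and 100% = vehicle without agonist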
Target sequence (P48145 whole entry, looked up): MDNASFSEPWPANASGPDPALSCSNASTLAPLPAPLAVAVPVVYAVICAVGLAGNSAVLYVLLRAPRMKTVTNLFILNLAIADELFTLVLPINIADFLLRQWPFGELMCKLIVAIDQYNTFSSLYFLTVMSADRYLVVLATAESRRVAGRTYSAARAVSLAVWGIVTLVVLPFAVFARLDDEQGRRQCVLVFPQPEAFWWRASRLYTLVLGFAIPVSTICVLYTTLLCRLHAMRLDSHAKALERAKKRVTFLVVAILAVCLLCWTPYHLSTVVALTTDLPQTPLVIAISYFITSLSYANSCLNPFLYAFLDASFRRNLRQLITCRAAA
TAAR1 agonist – agonists of human TAAR1; 360,000 compounds, 0.99% hits; AID 624467; activation, % at 3 µM; CHO RD-HGA16 TAAR1, Fluo-8 calcium fluorescence; vehicle wells 0%, saturating PEA agonist 100%; Q96RJ0;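 active = activation above the mean activation of all test compounds in the run plus 3 SD, cut at about 38% in these data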
Target sequence (Q96RJ0 whole entry, looked up): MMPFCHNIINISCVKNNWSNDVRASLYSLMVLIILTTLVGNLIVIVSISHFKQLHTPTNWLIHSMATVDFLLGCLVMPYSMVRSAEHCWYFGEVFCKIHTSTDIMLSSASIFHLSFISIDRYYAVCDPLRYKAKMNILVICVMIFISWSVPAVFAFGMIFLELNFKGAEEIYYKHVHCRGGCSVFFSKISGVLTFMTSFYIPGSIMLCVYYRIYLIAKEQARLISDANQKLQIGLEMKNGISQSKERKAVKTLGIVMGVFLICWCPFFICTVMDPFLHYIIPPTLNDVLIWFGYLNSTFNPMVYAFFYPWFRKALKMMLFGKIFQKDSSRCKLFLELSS
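Assay system: CHO-derived RD-HGA16 cells with stable Gα16 and human TAAR1; timing: 17-24 h seeding, 75 min 37 °C dye, 30 min RT; read-out: % activation from peak over basal fluorescence ratio, DMSO-to-PEA scaled; measured by: kinetic Fluo-8 calcium fluorescence; benchmarks: low control DMSO, high control PEA (EC100); doses: 3 µM single concentration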
OX1R antag-2 – OX1R (human) antagonism; OX1R-expressing cells, FRET antagonist read-out; O43613; inhibition, % at 6.6 µM; 330,000 compounds, 1.8% hits; AID 485270; in the data active = inhibition mostly above about 38%, no sharp cut-off; inactive = mostly below about 40%;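 also: 0% = agonist challenge alone and 100% = reference antagonist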
TAAR1 antag – antagonists of human TAAR1 | CHO RD-HGA16 TAAR1, Fluo-8 calcium fluorescence, antagonist | 360,000 compounds, 1.5% hits | Q96RJ0 | inhibition, % at 3 µM;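 active = inhibition above a per-plate cutoff, the mean inhibition of test compounds on that plate plus 3 SD, cut at about 49% in these data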;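 also: 0% = DMSO plus EC80 beta-PEA response and 100% = DMSO alone without agonist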
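Assay system: RD-HGA16 CHO cells with stable hTAAR1 and Gα16 / Reagent: EC80 β-phenethylamine stimulus / Doses: 3 µM, single point / Timing: dye loading 75 min at 37 °C, then 30 min room temperature / Measured by: Fluo-8 intracellular calcium dye fluorescence, real-time kinetic reads / Controls: vehicle wells and EC80 agonist wells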
An asterisk follows results filed as active; nt = no result given.

SMILES	OX1R antag-1	CHO parental Ca	GPR7 antagonist	TAAR1 agonist	OX1R antag-2	TAAR1 antag
CCCC(C)(C)C(=O)N1CCC1(C)C(=O)NS(=O)(=O)c1ccccc1Cl (centres undefined)	nt	nt	nt	-0.8	nt	0.8
Cc1cc(C)cc(NC(=O)c2ccc(CSc3nnnn3C)cc2)c1	7.0	-8.8	-0.3	19.7	49.0*	66.1*
COc1ccc(-c2cc(-c3c(O)c(OC)c4occc4c3OC)[nH]n2)cc1OC	61.7*	-17.9	-12.6	-2.2	69.5*	4.8
COc1ccc(C(=O)COC(=O)c2cc(C)no2)c(OC)c1	-18.9	-2.6	nt	12.4	-0.9	8.0
O=C(Nc1cccc([N+](=O)[O-])c1)c1cc2ccccc2cc1O	23.8	36.1*	8.9	11.8	50.8*	2.7
Oc1ccc(Nc2nc(-c3ccccc3)nc3ccccc23)cc1	-10.9	6.2	-6.1	nt	-5.3	nt
COc1ccccc1C(=O)Nc1ccnn1C1CCN(Cc2ccc3nonc3c2)CC1	-24.0	-36.1	-6.4	6.7	7.3	18.5
Cc1nn(CC(=O)Nc2cc(S(=O)(=O)N3CCOCC3)ccc2Cl)c(C)c1[N+](=O)[O-]	-8.6	-9.4	nt	1.4	-3.2	-11.6
C#CCNC(=O)C1=C[C@H](c2ccccc2)[C@@H](CCCO)[C@H](OCC)O1	-11.3	-4.1	-15.9	0.4	11.5	12.0
CCn1ncc(CN2CCN(Cc3ccc(OC)c(C)c3C)C(CCO)C2)c1C (centres undefined)	-38.2	-23.3	-2.9	8.7	19.3	1.6
O=C1NC2(CCCCC2)OC12CCCCC2	nt	nt	nt	1.6	nt	4.0
C=C(C)CSc1nnc([C@@H]2CCCN2C(=O)OC(C)(C)C)o1	-23.0	-6.2	-7.5	6.2	3.9	-14.9
CCN(CC)S(=O)(=O)c1ccc(C(=O)Nc2ccc(Cc3ccncc3)cc2)cc1	81.7*	84.6*	20.9	21.4	39.2*	56.3*
CSc1ccc(S(=O)(=O)NCC(=O)OCC(=O)N(C)Cc2ccccc2)cc1[N+](=O)[O-]	-21.9	-9.1	nt	4.0	51.3*	11.7
Cc1cc(C(=O)NCc2cccs2)ccc1[N+](=O)[O-]	11.7	-6.1	-1.4	4.9	50.6	5.4
Cn1c2ccccc2c(=O)c2cc(C#CC3=CCCCC3)ccc21	0.4	-29.4	nt	3.1	36.8*	21.2
COC(=O)C1CCCCN1C(=O)c1ccc2oc(Cc3ccccc3)nc2c1 (centres undefined)	nt	nt	-15.1	13.6	nt	-30.4
O=C(c1ccc([N+](=O)[O-])cc1)N1CCN(C(=O)c2cccnc2)CC1	-14.5	11.6	-1.5	1.3	53.2*	-7.7
Cc1ccc(C)c(OCCC(=O)NNC(=O)c2ccccc2F)c1	-0.3	-4.3	nt	2.5	12.8	-18.3
COc1cccc(C(=O)Nc2nnc(-c3ccccc3)s2)c1OC	4.3	8.8	1.6	4.5	52.1*	31.8
CCOc1ccccc1N(CC(=O)Nc1ccc(OC)cc1OC)S(=O)(=O)c1ccccc1	-7.9	0.0	3.9	-1.9	50.3*	-31.6
CCOC(=O)c1cnc2ccc(OCC)cc2c1N1CCN(C)CC1	-27.1	-15.2	-6.3	-1.1	28.5	10.6
CC(=O)N(C1=C(Cl)C(=O)c2ccccc2C1=O)C1CCCCC1	22.0	37.9*	-19.4	42.0*	71.1*	40.0
COc1ccc(C2=NOC(Cn3nc(C(=O)NCc4cccc(C(F)(F)F)c4)cc3-c3ccccc3)C2)cc1 (centres undefined)	0.9	19.2	nt	10.8	23.9	54.8*
Cc1cccc(NS(=O)(=O)c2nnc(NC(=O)c3ccc(Cl)cc3)s2)c1	10.9	-8.0	-8.4	-1.6	59.1*	-3.3
SMILES	OX1R antag-1	CHO parental Ca	GPR7 antagonist	TAAR1 agonist	OX1R antag-2	TAAR1 antag
NS(=O)(=O)c1ccc(CCNC(=O)c2ccncc2)cc1	-48.0	3.4	-1.7	-0.8	4.5	-3.2
C1=C(c2ccccc2)CCN(c2ncnc3nc[nH]c23)C1	-16.4	0.0	1.4	1.9	50.2*	14.5
CCOC(=O)c1c(C)n(C)c2ccc(OC)c(NC(=O)CCN3CCC(Cc4ccccc4)CC3)c12	-30.6	-21.8	-8.5	-2.2	3.3	-20.6
COc1ccccc1Cc1c(-c2ccccc2)nc2ccc(Br)cn12	nt	nt	nt	-1.8	nt	3.3
O=C(COc1ccccc1Cl)c1ccc2c(c1)CCCC2	-28.0	28.3*	-5.1	1.0	22.8	20.1
Cc1ccc(-c2cc(C(=O)N3CCN(c4ccccc4O)CC3)c3ccccc3n2)o1	-9.2	-2.7	-14.3	13.9	8.9	61.7*
C[C@H](CO)N1C[C@H](C)[C@@H](CN(C)Cc2ccc3c(c2)OCO3)Oc2cc(Br)ccc2S1(=O)=O	nt	nt	nt	1.4	nt	50.0*
NC(=O)c1c(NC(=O)c2ccc(F)cc2Cl)sc2c1CCC2	-15.7	-15.7	-10.7	-2.9	43.5*	-4.3
COC(=O)C1=C(C)N(Cc2cccc(C(F)(F)F)c2)C(=NCc2cccc(C(F)(F)F)c2)NC1c1ccc(Cl)cc1 (centres undefined)	nt	nt	nt	10.9	nt	5.9
COC(=O)[C@]12CCCCC=C1N(Cc1ccc3c(c1)OCO3)C(=O)[C@H](CC(=O)NCC1CCCCC1)C2	nt	nt	nt	6.0	nt	50.0*
CCN1CCN(C(=O)Cn2ncc3c2-c2ccccc2OC3)CC1	-21.8	-3.9	-5.2	4.6	4.4	-7.8
O=C(COc1ncnc2cc([N+](=O)[O-])ccc12)NC1CCCCC1	-30.6	9.2	-2.0	8.7	56.2*	-14.3
Cc1nonc1CN(C)C(=O)CC1C(=O)NCCN1Cc1cccc(C(F)(F)F)c1 (centres undefined)	-16.5	-20.2	-4.2	0.4	0.6	5.7
CCc1nc2ccc(C(=O)NCCOc3ccc(OC)cc3)cn2c1N(C)Cc1ccc(OC)cc1	nt	nt	nt	0.1	nt	43.3
C/C(=N\Nc1ccc([N+](=O)[O-])cc1)c1cccc(N)c1	-17.4	-7.5	4.6	17.7	16.7	16.9
OC(COc1ccc(Br)cc1)CN1CCC(Cc2ccccc2)CC1 (centres undefined)	-10.9	-15.8	9.3	41.7*	11.2	-11.6
O=C(Nc1cccc(S(=O)(=O)N2CCCCC2)c1)c1ccc(S(=O)(=O)C(F)F)cc1	-15.1	4.3	-5.2	10.6	18.9	52.8*
CN(CC(=O)Nc1ccc(OC(F)(F)F)cc1)S(=O)(=O)c1cnc[nH]1	-14.9	-14.2	1.3	7.8	7.1	-2.0
CC(=O)c1ccc(NC(=O)c2cccc(NC(=O)c3ccccc3)c2)cc1	-20.2	5.0	-7.8	12.1	-5.2	50.2*
N#Cc1nccnc1S(=O)(=O)c1cccs1	31.4	43.8*	18.3*	1.1	109.3*	29.5
CCOC(=O)c1ccc(NS(=O)(=O)c2cc(-c3nnnn3CC)ccc2OC)cc1	-19.2	-16.1	4.0	12.3	7.7	3.3
NC(=O)c1cccc(-c2coc3c(C(=O)NCc4cccnc4)cccc23)c1	nt	nt	nt	2.4	nt	-6.3

Screening data from PubChem BioAssay.
